SMILES strings stand for the structures. In brackets after ≈: the same amount, converted by molar mass. Where only a bound is given, the exact number is not on record here.

Assay [1] has as its system Peptoniphilus asaccharolyticus. The experiment in a line: Antibacterial activity against beta-lactamase producing Peptoniphilus asaccharolyticus by CLSI agar dilution method in presence of clavulanate. It counts as functional. The essentials:
(§1)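 CLSI agar dilution MICs for anaerobic blood isolates (nonduplicate) collected from bloodstream-infection patients at a Taiwanese tertiary hospital, January–December 2006. Isolates were spotted by Steers replicator onto supplemented Brucella blood agar and incubated anaerobically for 48 h at 35°C. MIC was the lowest drug concentration inhibiting growth. Each run included B. fragilis ATCC 25285, B. thetaiotaomicron ATCC 29741 and E. lentum ATCC 43055 as quality-control strains.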
In general terms: Agar dilution tests growth on a series of plates holding different concentrations.

In assay [2] the test system is Fusobacterium nucleatum. The experiment in a line: Antibacterial activity against Fusobacterium nucleatum assessed as susceptible isolates by CLSI agar dilution method in presence of clavulanate. Type of assay: functional. An outline of the steps:
(§2)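 Agar dilution per CLSI guidelines on nonduplicate anaerobic bloodstream isolates collected at NTUH, January to December 2006. Isolates were spotted by Steers replicator onto supplemented Brucella blood agar and incubated anaerobically for 48 h at 35°C. MIC was the lowest drug concentration that inhibited growth. B. fragilis ATCC 25285, B. thetaiotaomicron ATCC 29741 and E. lentum ATCC 43055 were run as QC in each run.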

The subject of assay [3] is Bacteroides caccae. Description: Antibacterial activity against beta-lactamase producing Bacteroides caccae assessed as resistant isolates by CLSI agar dilution method in presence of clavulanate. It counts as functional. An outline of the steps:
(§3)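 207 nonduplicate anaerobic blood isolates from patients with bloodstream infections at NTUH, collected January–December 2006. MICs were determined by agar dilution following CLSI guidelines. Inocula were applied with a Steers replicator onto supplemented Brucella blood agar and incubated 48 h at 35°C in an anaerobic chamber. MIC was the lowest concentration inhibiting growth. B. fragilis ATCC 25285, B. thetaiotaomicron ATCC 29741 and E. lentum ATCC 43055 served as controls in each run.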

Assay [4] relates to Bacteroides thetaiotaomicron. Description: Antibacterial activity against beta-lactamase producing Bacteroides thetaiotaomicron assessed as susceptible isolates by CLSI agar dilution method in presence of clavulanate. Type of assay: functional. The essentials:
as §2

For assay [5], the system named is Bacteroides caccae. Description: Antibacterial activity against beta-lactamase producing Bacteroides caccae by CLSI agar dilution method in presence of clavulanate. It counts as functional. An outline of the steps:
as §2

Assay [6] has as its system Clostridium paraputrificum. Description: Antibacterial activity against beta-lactamase producing Clostridium paraputrificum assessed as susceptible isolates by CLSI agar dilution method in presence of clavulanate. Type of assay: functional. An outline of the steps:
as §1

Assay [7] has as its system Bacteroides fragilis. Description: Antibacterial activity against Bacteroides fragilis assessed as resistant isolates by CLSI agar dilution method in presence of clavulanate. It counts as functional. An outline of the steps: as §3
In assay [8] the test system is Clostridium septicum. Description: Antibacterial activity against beta-lactamase producing Clostridium septicum assessed as susceptible isolates by CLSI agar dilution method in presence of clavulanate. It counts as functional. An outline of the steps: as §1
Assay [9] has as its system Fusobacterium varium. The experiment in a line: Antibacterial activity against Fusobacterium varium assessed as resistant isolates by CLSI agar dilution method in presence of clavulanate. Type of assay: functional. The essentials: as §3
Assay [10] concerns Peptostreptococcus anaerobius. The experiment in a line: Antibacterial activity against beta-lactamase producing Peptostreptococcus anaerobius assessed as susceptible isolates by CLSI agar dilution method in presence of clavulanate. Type of assay: functional. An outline of the steps: as §1
Another assay concerns Veillonella parvula. The experiment in a line: Antibacterial activity against Veillonella parvula by CLSI agar dilution method in presence of clavulanate. Type of assay: functional. The essentials:
as §2

Assay [11] deals with Fusobacterium varium. The experiment in a line: Antibacterial activity against Fusobacterium varium assessed as susceptible isolates by CLSI agar dilution method in presence of clavulanate. Type of assay: functional. The essentials: as §2
Assay [12] deals with Bacteroides caccae. The experiment in a line: Antibacterial activity against beta-lactamase producing Bacteroides caccae assessed as susceptible isolates by CLSI agar dilution method. It counts as functional.
In assay [13] the test system is Peptoniphilus asaccharolyticus. Description: Antibacterial activity against beta-lactamase producing Peptoniphilus asaccharolyticus assessed as resistant isolates by CLSI agar dilution method in presence of Tazobactam. Type of assay: functional. An outline of the steps:
as §3

Assay [14] concerns Parvimonas micra. The experiment in a line: Antibacterial activity against beta-lactamase producing Micromonas micros assessed as susceptible isolates by CLSI agar dilution method. It counts as functional.
The subject of assay [15] is Prevotella buccae. Description: Antibacterial activity against Prevotella buccae assessed as resistant isolates by CLSI agar dilution method. Type of assay: functional, Segatella buccae.
For assay [16], the system named is Clostridium septicum. The experiment in a line: Antibacterial activity against beta-lactamase producing Clostridium septicum assessed as resistant isolates by CLSI agar dilution method. It counts as functional.
Assay [17] has as its system Clostridium paraputrificum. Description: Antibacterial activity against beta-lactamase producing Clostridium paraputrificum assessed as susceptible isolates by CLSI agar dilution method in presence of Tazobactam. Type of assay: functional. The essentials: as §1
The subject of assay [18] is Clostridium paraputrificum. The experiment in a line: Antibacterial activity against beta-lactamase producing Clostridium paraputrificum assessed as resistant isolates by CLSI agar dilution method in presence of Tazobactam. It counts as functional. The essentials: as §3
For assay [19], the system named is Bacteroides uniformis. The experiment in a line: Antibacterial activity against beta-lactamase producing Bacteroides uniformis assessed as resistant isolates by CLSI agar dilution method. Type of assay: functional.
Assay [20] deals with Fusobacterium varium. Description: Antibacterial activity against Fusobacterium varium assessed as resistant isolates by CLSI agar dilution method. Type of assay: functional.
The test system of assay [21] is Parvimonas micra. Description: Antibacterial activity against beta-lactamase producing Micromonas micros assessed as susceptible isolates by CLSI agar dilution method in presence of Tazobactam. It counts as functional. An outline of the steps: as §1
For assay [22], the system named is Prevotella intermedia. Description: Antibacterial activity against Prevotella intermedia assessed as resistant isolates by CLSI agar dilution method. It counts as functional.
For assay [23], the system named is Fusobacterium nucleatum. The experiment in a line: Antibacterial activity against Fusobacterium nucleatum assessed as susceptible isolates by CLSI agar dilution method in presence of Tazobactam. It counts as functional. An outline of the steps:
as §2

Assay [24] deals with Fusobacterium varium. The experiment in a line: Antibacterial activity against Fusobacterium varium by CLSI agar dilution method in presence of Tazobactam. Type of assay: functional. An outline of the steps:
as §2

Assay [25] has as its system Bacteroides uniformis. The experiment in a line: Antibacterial activity against beta-lactamase producing Bacteroides uniformis assessed as susceptible isolates by CLSI agar dilution method. It counts as functional.
The test system of assay [26] is Bacteroides thetaiotaomicron. The experiment in a line: Antibacterial activity against beta-lactamase producing Bacteroides thetaiotaomicron assessed as resistant isolates by CLSI agar dilution method in presence of Tazobactam. It counts as functional. The essentials:
as §3

Assay [27] concerns Bacteroides fragilis. Description: Antibacterial activity against Bacteroides fragilis by CLSI agar dilution method. It counts as functional.
Assay [28] has as its system Fusobacterium mortiferum. The experiment in a line: Antibacterial activity against Fusobacterium mortiferum by CLSI agar dilution method. It counts as functional.
The test system of assay [29] is Peptostreptococcus anaerobius. The experiment in a line: Antibacterial activity against beta-lactamase producing Peptostreptococcus anaerobius assessed as resistant isolates by CLSI agar dilution method in presence of Tazobactam. Type of assay: functional. The essentials:
as §3

Assay [30] concerns Finegoldia magna. Description: Antibacterial activity against beta-lactamase producing Finegoldia magna assessed as susceptible isolates by CLSI agar dilution method in presence of Tazobactam. It counts as functional. The essentials:
as §1

Assay [31] has as its system Finegoldia magna. Description: Antibacterial activity against beta-lactamase producing Finegoldia magna assessed as resistant isolates by CLSI agar dilution method in presence of Tazobactam. It counts as functional. An outline of the steps: as §3
The test system of assay [32] is Clostridium paraputrificum. Description: Antibacterial activity against beta-lactamase producing Clostridium paraputrificum assessed as susceptible isolates by CLSI agar dilution method. It counts as functional.
For assay [33], the system named is Prevotella intermedia. Description: Antibacterial activity against Prevotella intermedia assessed as susceptible isolates by CLSI agar dilution method in presence of Tazobactam. It counts as functional. An outline of the steps:
as §2

Assay [34] relates to Bacteroides caccae. Description: Antibacterial activity against beta-lactamase producing Bacteroides caccae assessed as susceptible isolates by CLSI agar dilution method in presence of Tazobactam. Type of assay: functional. An outline of the steps: as §2
Assay [35] deals with Fusobacterium necrophorum. The experiment in a line: Antibacterial activity against Fusobacterium necrophorum assessed as resistant isolates by CLSI agar dilution method in presence of Tazobactam. Type of assay: functional. The essentials:
as §3

Assay [36] concerns Fusobacterium mortiferum. Description: Antibacterial activity against Fusobacterium mortiferum assessed as resistant isolates by CLSI agar dilution method. Type of assay: functional.
For a further assay, the system named is Prevotella bivia. Description: Antibacterial activity against Prevotella bivia assessed as resistant isolates by CLSI agar dilution method in presence of Tazobactam. Type of assay: functional. An outline of the steps: as §3
Assay [37] has as its system Prevotella buccae. Description: Antibacterial activity against Prevotella buccae assessed as resistant isolates by CLSI agar dilution method in presence of Tazobactam. It counts as functional, Segatella buccae. An outline of the steps:
as §3

Assay [38] deals with Peptoniphilus asaccharolyticus. Description: Antibacterial activity against beta-lactamase producing Peptoniphilus asaccharolyticus by CLSI agar dilution method. Type of assay: functional.

Take `CC1(C)S[C@@H]2[C@H](NC(=O)[C@H](N)c3ccc(O)cc3)C(=O)N2[C@H]1C(=O)O` [AMOXICILLIN]: the MIC50 turned out to be 0.25 µg/mL in [1] and 8 µg/mL in the assay with Bacteroides caccae [5]. Also, the MIC90 was found to be 2 µg/mL in [1] and 32 µg/mL in the assay with Bacteroides caccae [5]. In addition, the Activity in the assay on Fusobacterium nucleatum [2] came out at 89%; in the assay with Bacteroides caccae [3], 30%; in assay [4], 63%; in [6], 96%; in the assay on Bacteroides fragilis [7] it was 23%; in the assay on Clostridium septicum [8] it was 96%. Moreover, the Activity was found to be 7% with Fusobacterium varium [9], 94% in assay [10] and 89% with Fusobacterium varium [11]. Also, the MIC in the assay with Veillonella parvula was determined as 0.12 µg/mL.

With `CCN1CCN(C(=O)N[C@@H](C(=O)N[C@@H]2C(=O)N3[C@@H]2SC(C)(C)[C@@H]3C(=O)O)c2ccccc2)C(=O)C1=O` [PIPERACILLIN], the Activity in the assay with Bacteroides caccae [12] is 35%; in assay [13] it was 0%; with Parvimonas micra [14] it was 97%; with Prevotella buccae [15] it was 22%; in the assay on Clostridium septicum [16], 0%; in assay [17], 100%. In addition, the Activity in [18] is 0%; with Bacteroides uniformis [19] it was 65%; in the assay with Fusobacterium varium [20] it was 10%; with Parvimonas micra [21], 97%; with Prevotella intermedia [22], 22%; in the assay with Fusobacterium nucleatum [23] it was 100%. Further, the Activity in the assay with Bacteroides uniformis [25] is recorded as 35%; in assay [26], 0%; in assay [29] it was 0%; in the assay with Finegoldia magna [30] it was 97%; in the assay on Finegoldia magna [31] it was 0%; in assay [32] it was 100%. Besides, the Activity with Prevotella intermedia [33] came to 100%; in the assay on Bacteroides caccae [34], 96%; in assay [35], 0%; in the assay with Fusobacterium mortiferum [36] it was 10%; with Prevotella bivia, 0%; with Prevotella buccae [37], 0%. For the same compound, the MIC50 came to 0.5 µg/mL in the assay on Fusobacterium varium [24], 8 µg/mL (≈ 15.5 µM) with Bacteroides fragilis [27], 2 µg/mL (≈ 3.86 µM) in the assay with Fusobacterium mortiferum [28] and 0.12 µg/mL (≈ 0.232 µM) in assay [38]. In addition, the MIC90 in the assay on Fusobacterium varium [24] was 2 µg/mL; against Bacteroides fragilis [27], > 128 µg/mL; in the assay with Fusobacterium mortiferum [28], 8 µg/mL (≈ 15.5 µM); in [38] it was 8 µg/mL (≈ 15.5 µM).

A word on the MIC50: it is the lowest concentration that inhibits either 50% of growth or 50% of the strains tested, depending on the study. The MIC90 is an inhibitory concentration at the 90% level, which refers to growth in some studies and to a panel of isolates in others. As a reminder, the MIC is the lowest concentration found to suppress growth.

The values are drawn from ChEMBL document CHEMBL1671627, “Increasing trends in antimicrobial resistance among clinically important anaerobes and Bacteroides fragilis isolates causing nosocomial infections: emerging resistance to carbapenems” (2008).
